In the library only some 2.4% were active in any assay of this set; here they are far more common.
ERAP1 HTS inh: ERAP1 (human) enzyme inhibition. recombinant ERAP1, Leu-AMC fluorescence, 60 min. inhibition, % at 10.7 µM. actives 0.15% (n = 340,000). AID 652197;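 active = mean replicate inhibition of at least 30%, or all replicates individually reaching that 30% level; inactive = mean below 30% and not every replicate reaching it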;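 note: 0% = neutral control wells and 100% = L-leucinethiol positive control wells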
PGC1a acetyl inh: PGC1a acetylation modulation, inhibitor mode. U2OS PGC1a acetylation, AlphaScreen anti-acetyl-lysine; with virally co-expressed GCN5 acetyltransferase. inhibition, % at 15.6 µM. actives 0.17% (n = 350,000). AID 651687;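 active = every replicate shows inhibition of at least 40%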;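 note: 0% = neutral control wells and 100% = positive control wells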
Casp6 inh: inhibitors of human caspase-6; P55212; purified caspase-6, Z-VEID-R110 cleavage fluorescence; inhibition, % at 12.5 µM; actives 0.53% (n = 350,000);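 active = mean inhibition across replicates at least about 35%, with every replicate also reaching that limit, limit read from the data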;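 note: 0% = median of neutral control wells and 100% = no fluorescence left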
Target sequence (P55212 24-179 limits assumed): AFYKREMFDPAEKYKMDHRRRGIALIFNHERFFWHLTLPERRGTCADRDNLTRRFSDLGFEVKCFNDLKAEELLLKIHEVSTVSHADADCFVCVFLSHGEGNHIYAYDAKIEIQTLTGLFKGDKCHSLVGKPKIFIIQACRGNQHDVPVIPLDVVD
Target sequence (P55212 194-293 limits assumed): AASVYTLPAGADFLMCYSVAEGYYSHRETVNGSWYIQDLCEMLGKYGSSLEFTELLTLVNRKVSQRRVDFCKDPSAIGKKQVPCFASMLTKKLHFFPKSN
Ecoli rRNA inh: inhibitors of bacterial rRNA selective over humanized ribosomes. AID 720706. GFP signal change (wild-type ribosome), % (no concentration beside the values). actives 1.6% (n = 350,000). E. coli WT GFP vs humanized-ribosome RFP mutants, fluorescence, 24 h; stronger effect = lower value; DMSO median 0, no signal -100;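 active = significant combined selectivity score with lowered wild-type GFP, culture density cut under 30%, mutant RFP and density less affected; inactive = any of these conditions unmet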
S100A4 MyoIIA: inhibitors of human S100A4 binding to myosin IIA peptide | P26447 | S100A4/TAMRA-MyoIIA peptide fluorescence polarization | inhibition, % at 10.7 µM | actives 0.14% (n = 360,000);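 active = mean inhibition of at least 70% across replicates, with every replicate also reaching that level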
Target sequence (P26447 whole entry, looked up): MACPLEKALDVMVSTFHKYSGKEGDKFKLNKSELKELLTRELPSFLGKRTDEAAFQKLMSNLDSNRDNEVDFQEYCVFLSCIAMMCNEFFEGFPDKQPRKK
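Material: S100A4 monomer protein | Medium: HEPES pH 7.2 with CaCl2, KCl, NaCl, DTT, Triton | Reagent: Labelled myosin peptide probe, 5 nM | Doses: One dose per compound | Times: 5 min incubation before reading | Benchmarks: Neutral control DMSO, positive control TFP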
ARNT TACC3 PPI: disrupts binding between human ARNT and TACC3; AlphaScreen His-ARNT PAS-B/GST-TACC3 binding, luminescence; TACC3 fragment carries E629A point mutation; inhibition, % at 9.99 µM; Q9Y6A5; actives 0.66% (n = 390,000);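 active = mean inhibition of replicates at least 50% and at least half of replicates each reaching 50%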;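 note: 0% = complete ARNT plus TACC3 wells and 100% = ARNT alone without TACC3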
* = called active by the depositor.

How did COc1ccc(CN(C)C[C@@H]2OCCCC[C@H](C)Oc3ccc(NS(=O)(=O)c4cn(C)cn4)cc3C(=O)N([C@@H](C)CO)C[C@H]2C)cc1 do in these assays?
ERAP1 HTS inh: -1; PGC1a acetyl inh: 12; Casp6 inh: 0; Ecoli rRNA inh: 1; S100A4 MyoIIA: 110*; ARNT TACC3 PPI: -9

How did COc1ccc(N2CCN(c3ncnc4scc(-c5ccc(C)cc5)c34)CC2)cc1 do in these assays?
ERAP1 HTS inh: 2; Casp6 inh: -2; Ecoli rRNA inh: 2; S100A4 MyoIIA: -5; ARNT TACC3 PPI: 4

Results for O=[N+]([O-])c1ccccc1N/N=C1\CC2CC=CC12 (stereo not drawn) ?
ERAP1 HTS inh: -5; Casp6 inh: 4; Ecoli rRNA inh: -29*; S100A4 MyoIIA: -1; ARNT TACC3 PPI: 13

How did O=C(Cc1ccc(Cl)cc1)Nc1ccc(S(=O)(=O)Nc2cnc3ccccc3n2)cc1 do in these assays?
ERAP1 HTS inh: -1; PGC1a acetyl inh: 9; Casp6 inh: 11; Ecoli rRNA inh: -34*; S100A4 MyoIIA: 1; ARNT TACC3 PPI: -10

Results for O=C(/C=C/c1cn(CC(O)CN2CCCCC2)c2ccccc12)c1ccccc1 (stereo not drawn) ?
PGC1a acetyl inh: -30; Casp6 inh: -13; Ecoli rRNA inh: -38*; S100A4 MyoIIA: -14; ARNT TACC3 PPI: 13

What do the screens show for `CN(C)CC#Cc1ccc([C@@H]2[C@@H](CO)N3C(=O)CN(C(=O)Cc4ccccc4)C[C@H]23)cc1`?
PGC1a acetyl inh: 5; Ecoli rRNA inh: 1; S100A4 MyoIIA: -46

Results for Cc1ccc(-n2c(-c3ccccc3)c[n+]3c2CCC3)cc1 ?
ERAP1 HTS inh: -4; PGC1a acetyl inh: -6; Casp6 inh: -6; Ecoli rRNA inh: -8; S100A4 MyoIIA: 1; ARNT TACC3 PPI: 0

Results for Cc1ccc(Oc2ncccc2N)c2c1CCC2 ?
ERAP1 HTS inh: -3; PGC1a acetyl inh: -13; Casp6 inh: 4; Ecoli rRNA inh: -10; S100A4 MyoIIA: -1; ARNT TACC3 PPI: -2

What do the screens show for `Cc1ccc(NC(=O)C2=CC(c3cccs3)=NS(=O)(=O)N2C)cc1`?
ERAP1 HTS inh: 1; PGC1a acetyl inh: 7; Casp6 inh: -2; Ecoli rRNA inh: -2; S100A4 MyoIIA: 5; ARNT TACC3 PPI: -7

What do the screens show for `COC(=O)N/N=C/c1cc(Cl)c(OCc2ccccc2F)c(OC)c1`?
ERAP1 HTS inh: 0; PGC1a acetyl inh: 14; Casp6 inh: -4; Ecoli rRNA inh: -16*; S100A4 MyoIIA: -5; ARNT TACC3 PPI: 0

Results for COCCCNCC(O)COc1cccc2[nH]c(C)cc12 (stereo not drawn) ?
ERAP1 HTS inh: 32*; PGC1a acetyl inh: -4; Casp6 inh: -78; Ecoli rRNA inh: 18; S100A4 MyoIIA: -1; ARNT TACC3 PPI: 3

Results for COc1ccc(NC(=O)N(C)C[C@H]2Oc3ccc(NC(=O)CCCCCC(=O)Nc4ccccc4N)cc3CC(=O)N([C@@H](C)CO)C[C@H]2C)cc1 ?
ERAP1 HTS inh: 0; PGC1a acetyl inh: 7; Casp6 inh: 0; Ecoli rRNA inh: 0; S100A4 MyoIIA: 7; ARNT TACC3 PPI: -17

What do the screens show for `C[C@@H]1CN([C@@H](C)CO)C(=O)c2cc(NC(=O)Nc3ccc(F)cc3)ccc2O[C@@H](C)CCCCO[C@H]1CN(C)Cc1ccccc1`?
ERAP1 HTS inh: 3; PGC1a acetyl inh: -6; Casp6 inh: 0; Ecoli rRNA inh: 0; S100A4 MyoIIA: -6; ARNT TACC3 PPI: 6

What do the screens show for `CO[C@@H]1CN(C)C(=O)c2ccc(NC(=O)Cc3ccccc3)cc2OC[C@@H](C)N(CCc2ccccc2)C[C@H]1C`?
ERAP1 HTS inh: 2; PGC1a acetyl inh: 8; Casp6 inh: 1; Ecoli rRNA inh: -2; S100A4 MyoIIA: -3; ARNT TACC3 PPI: 11

Results for COc1ccc(S(=O)(=O)CCC(=O)N2c3ccccc3CC2C)cc1 (stereo not drawn) ?
PGC1a acetyl inh: -16; ARNT TACC3 PPI: -4

Results for O=C(Nc1ccccc1C(=O)N1CCCCCC1)c1ccc(Cl)cc1 ?
ERAP1 HTS inh: -2; PGC1a acetyl inh: -4; Casp6 inh: -1; Ecoli rRNA inh: -24*; S100A4 MyoIIA: -2; ARNT TACC3 PPI: -3

How did CN(C1=C(N2CCCCC2)C(=O)c2ccccc2C1=O)c1ccccc1 do in these assays?
PGC1a acetyl inh: -5; ARNT TACC3 PPI: 47*
